Among the data in ChEMBL document CHEMBL5705891, “Small-molecule kinase inhibitors provide insight into Mps1 cell cycle function” (Nat Chem Biol, 2010) are Activity and inhibition values, retold here.

SMILES strings stand for the structures. Calls of active or inactive are those of the source. The rule behind the calls is not given here.

The target of experiment [1] is Ankyrin repeat and protein kinase domain-containing protein 1 (Homo sapiens) (UniProt Q8NFD2). In words: Inhibition of ANKK1 (unknown origin) assessed as residual enzyme activity at 10 uM by Ambit kinase binding assay relative to control.
Experiment [2] deals with Bone morphogenetic protein receptor type-2 (Homo sapiens) (UniProt Q13873). In words: Inhibition of BMPR2 (unknown origin) assessed as residual enzyme activity at 10 uM by Ambit kinase binding assay relative to control.
The target of experiment [3] is Inhibitor of nuclear factor kappa-B kinase subunit alpha (Homo sapiens) (UniProt O15111). Description: Inhibition of IKK-alpha (unknown origin) assessed as residual enzyme activity at 10 uM by Ambit kinase binding assay relative to control.
Experiment [4] concerns the target Serine/threonine-protein kinase 24 (Homo sapiens) (UniProt Q9Y6E0). In words: Inhibition of MST3 (unknown origin) assessed as residual enzyme activity at 10 uM by Ambit kinase binding assay relative to control.
Experiment [5] addresses Serine/threonine-protein kinase Nek1 (Homo sapiens) (UniProt Q96PY6). Description: Inhibition of NEK1 (unknown origin) assessed as residual enzyme activity at 10 uM by Ambit kinase binding assay relative to control.
The target of experiment [6] is Serine/threonine-protein kinase pim-3 (Homo sapiens) (UniProt Q86V86). In words: Inhibition of PIM3 (unknown origin) assessed as residual enzyme activity at 10 uM by Ambit kinase binding assay relative to control.
The target in experiment [7] is SRSF protein kinase 1 (Homo sapiens) (UniProt Q96SB4). In words: Inhibition of SRPK1 (unknown origin) assessed as residual enzyme activity at 10 uM by Ambit kinase binding assay relative to control.
Experiment [8] deals with Serine/threonine-protein kinase TAO3 (Homo sapiens) (UniProt Q9H2K8). Description: Inhibition of TAOK3 (unknown origin) assessed as residual enzyme activity at 10 uM by Ambit kinase binding assay relative to control.
Experiment [9] concerns the target Tyrosine-protein kinase receptor UFO (Homo sapiens) (UniProt P30530). In words: Inhibition of AXL (unknown origin) assessed as residual enzyme activity at 10 uM by Ambit kinase binding assay relative to control.
The target of the next experiment is Insulin receptor (Homo sapiens, UniProt P06213). Description: Inhibition of INSR (unknown origin) assessed as residual enzyme activity at 10 uM by Ambit kinase binding assay relative to control.
The target of experiment [10] is Insulin receptor-related protein (Homo sapiens, UniProt P14616). Description: Inhibition of INSRR (unknown origin) assessed as residual enzyme activity at 10 uM by Ambit kinase binding assay relative to control.
The target of experiment [11] is MAP/microtubule affinity-regulating kinase 4 (Homo sapiens) (UniProt Q96L34). In words: Inhibition of MARK4 (unknown origin) assessed as residual enzyme activity at 10 uM by Ambit kinase binding assay relative to control.
Experiment [12] has as its target Myosin-IIIb (Homo sapiens) (UniProt Q8WXR4). In words: Inhibition of MYO3B (unknown origin) assessed as residual enzyme activity at 10 uM by Ambit kinase binding assay relative to control.
Experiment [13] has as its system Proto-oncogene tyrosine-protein kinase receptor Ret (Homo sapiens), P07949 [V804M]. Description: Inhibition of RET V804M mutant (unknown origin) assessed as residual enzyme activity at 10 uM by Ambit kinase binding assay relative to control.
The target in experiment [14] is Proto-oncogene tyrosine-protein kinase ROS (Homo sapiens) (UniProt P08922). Description: Inhibition of ROS1 (unknown origin) assessed as residual enzyme activity at 10 uM by Ambit kinase binding assay relative to control.
In experiment [15] the test system is U2OS. Description: Initiation of anaphase in human U2OS cells expressing histone H2B-GFP at 10 uM measured for 20 mins by fluorescence time-lapse microscopy (reference value: 10 %). Type of experiment: functional. In outline:
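U2OS H2B-GFP cells were given DMSO or inhibitor and imaged by fluorescence time-lapse at 37°C, 5% CO₂, one frame every 2 min. NEBD-to-anaphase time was scored for 100 cells per population and plotted as cumulative percentage initiating anaphase.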

The test system of experiment [16] is U2OS. In words: Induction of aneuploidy in UTRM10 cells (unknown origin) expressing wild-type LAP-tagged Mps1 at 5 uM treated for 48 hrs by FACS analysis. It counts as functional, cell-based. A digest of the protocol: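 UTRM10 cells expressing RNAi-resistant LAP-Mps1 WT or M602Q were treated with compound or DMSO for 48 h, then DNA content was analysed by FACS.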
Background: Flow cytometry measures light scatter and fluorescence of single cells or particles in a stream.

Experiment [17] has as its system UTRM10. In words: Upregulation of phosphorylated histone H3 level in UTRM10 cells (unknown origin) upto 1 uM by immunoblot analysis. It counts as functional, cell-based. On the technique in general: A western blot detects proteins with antibodies after separation by electrophoresis.
In experiment [18] the test system is UTRM10. In words: Inhibition of hyperphosphorylation of LAP-tagged Mps1 M602Q mutant (unknown origin) expressed in UTRM10 cells (unknown origin) measured after 90 mins by immunoblot analysis. Type of experiment: cell-based. As to conditions: Homo sapiens.
A short description of experiment [19]: Inhibition of Mps1 in Potoroo PTK2 cells expressing EyFP-tagged human Mad2 assessed as decrease in Mad2 recruitment to kinetochore at 10 uM incubated for 1 hr by fluorescence based imaging analysis relative to control. Also noted: species or system Pt K2. As to conditions: Potorous tridactylus. In outline: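 PtK2 (male Potorous tridactylus kidney) cells stably expressing human Mad2-EYFP, cultured in Advanced MEM with 2% FBS. Cells were pretreated 1 h with 10 μM inhibitor or DMSO, then given DMSO or nocodazole (200 ng·ml⁻¹). Time-lapse imaging ran at 37°C from NEBD. Kinetochore Mad2-EYFP density was background-corrected and normalized. N=20–29 cells; 95% CI; Student's t test.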

For experiment [20], the target named is Aurora kinase B (Homo sapiens) (UniProt Q96GD4). Description: Inhibition of Aurora B activation in human U2OS cells by Western blot analysis. It counts as cell-based.
For experiment [21], the system named is U2OS. In words: Induction of premature entry into anaphase in thymidine-treated human U2OS cells expressing H2B-GFP and Plk4 overexpression measured for 30 mins by time lapse imaging analysis relative to control. It counts as functional. The settings on record: 0.5 h. A digest of the protocol:
(§1)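 Doxycycline-inducible Plk4 U2OS cells expressing H2B-GFP were blocked with thymidine for 18 hrs and released into doxycycline (2 μg·ml⁻¹) for 10 hrs. A second 18-hr thymidine block followed, then release for 6 hrs before 5 μM inhibitor, with or without Plk4 induction. Cells were imaged by time-lapse at 37°C, 5% CO₂, timed from NEBD, and bipolar versus multipolar anaphases were scored. Values are mean ± SD of 3 independent experiments.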

Experiment [22] deals with U2OS. Description: Induction of premature entry into anaphase in thymidine-treated human U2OS cells expressing H2B-GFP and Plk4 overexpression assessed as fragmentary divisions into multiple daughter cells measured for 30 mins by time lapse imaging analysis relative to control. It counts as functional, cell-based. A digest of the protocol: as §1
The next experiment relates to HCT-116. Description: Antiproliferative activity against human HCT-116 cells with p53-/- assessed as loss of clonal survival upto 10 uM incubated for 10 days by crystal violet staining based assay. It counts as functional, cell-based. The settings on record: time 10.0 day. A digest of the protocol: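 Colony outgrowth: cells plated at 200 cells per 60-mm dish, exposed to compound or DMSO vehicle and stained with crystal violet after 10 days. HCT116 grown in McCoy's 5A; A549 and HeLa in DMEM; hTERT-RPE1 in DMEM/F-12. All media had 10% FBS and penicillin/streptomycin, 37°C, 5% CO2. Quantified from 3 independent experiments, mean + SD, Student's t test.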

Another experiment relates to HeLa. Description: Antiproliferative activity against human HeLa cells at 10 uM measured after 96 hrs in presence of Z-VAD-FMK by Syto60 staining based assay. Type of experiment: functional, cell-based.

Inhibitor of nuclear factor kappa-B kinase subunit alpha (Homo sapiens), sequence (O15111 whole entry): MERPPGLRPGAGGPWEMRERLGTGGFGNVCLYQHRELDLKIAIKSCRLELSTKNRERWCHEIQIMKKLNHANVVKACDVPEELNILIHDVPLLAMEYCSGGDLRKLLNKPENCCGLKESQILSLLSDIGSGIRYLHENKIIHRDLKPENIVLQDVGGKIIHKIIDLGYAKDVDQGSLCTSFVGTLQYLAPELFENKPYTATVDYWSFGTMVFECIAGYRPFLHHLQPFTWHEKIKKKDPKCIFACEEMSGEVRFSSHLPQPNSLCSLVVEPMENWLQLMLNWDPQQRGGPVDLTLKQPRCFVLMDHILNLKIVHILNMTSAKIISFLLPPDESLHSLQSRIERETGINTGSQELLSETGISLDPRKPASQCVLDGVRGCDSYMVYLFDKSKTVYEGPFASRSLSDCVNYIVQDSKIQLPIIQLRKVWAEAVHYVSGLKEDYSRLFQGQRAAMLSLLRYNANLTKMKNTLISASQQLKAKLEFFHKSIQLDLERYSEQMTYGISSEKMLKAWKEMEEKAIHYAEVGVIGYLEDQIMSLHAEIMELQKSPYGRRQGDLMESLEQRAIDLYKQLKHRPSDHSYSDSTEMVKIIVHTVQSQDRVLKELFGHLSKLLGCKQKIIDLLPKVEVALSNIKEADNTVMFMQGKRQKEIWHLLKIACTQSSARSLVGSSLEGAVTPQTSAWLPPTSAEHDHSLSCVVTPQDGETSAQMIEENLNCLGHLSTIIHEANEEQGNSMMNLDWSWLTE
MAP/microtubule affinity-regulating kinase 4 (Homo sapiens), sequence (Q96L34 whole entry): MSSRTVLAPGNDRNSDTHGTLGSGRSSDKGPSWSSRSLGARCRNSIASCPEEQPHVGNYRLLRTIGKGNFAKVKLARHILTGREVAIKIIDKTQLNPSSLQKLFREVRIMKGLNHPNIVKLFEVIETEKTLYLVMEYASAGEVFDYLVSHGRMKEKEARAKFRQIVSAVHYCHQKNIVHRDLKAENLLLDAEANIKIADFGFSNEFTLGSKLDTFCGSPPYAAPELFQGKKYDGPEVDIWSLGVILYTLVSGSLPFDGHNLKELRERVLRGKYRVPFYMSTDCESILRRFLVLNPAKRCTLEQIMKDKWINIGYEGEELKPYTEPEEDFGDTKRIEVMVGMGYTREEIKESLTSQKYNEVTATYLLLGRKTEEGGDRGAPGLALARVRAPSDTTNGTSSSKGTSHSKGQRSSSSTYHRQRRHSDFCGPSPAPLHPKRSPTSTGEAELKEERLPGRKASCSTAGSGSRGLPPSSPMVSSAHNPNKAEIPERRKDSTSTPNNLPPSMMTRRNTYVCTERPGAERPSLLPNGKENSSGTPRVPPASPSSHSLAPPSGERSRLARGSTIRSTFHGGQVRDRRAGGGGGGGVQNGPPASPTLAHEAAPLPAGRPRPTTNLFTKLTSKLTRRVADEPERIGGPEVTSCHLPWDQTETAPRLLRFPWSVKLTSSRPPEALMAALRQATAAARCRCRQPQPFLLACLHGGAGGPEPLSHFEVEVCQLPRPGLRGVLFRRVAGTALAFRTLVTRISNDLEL
Insulin receptor-related protein, sequence (P14616 27-742 limits assumed): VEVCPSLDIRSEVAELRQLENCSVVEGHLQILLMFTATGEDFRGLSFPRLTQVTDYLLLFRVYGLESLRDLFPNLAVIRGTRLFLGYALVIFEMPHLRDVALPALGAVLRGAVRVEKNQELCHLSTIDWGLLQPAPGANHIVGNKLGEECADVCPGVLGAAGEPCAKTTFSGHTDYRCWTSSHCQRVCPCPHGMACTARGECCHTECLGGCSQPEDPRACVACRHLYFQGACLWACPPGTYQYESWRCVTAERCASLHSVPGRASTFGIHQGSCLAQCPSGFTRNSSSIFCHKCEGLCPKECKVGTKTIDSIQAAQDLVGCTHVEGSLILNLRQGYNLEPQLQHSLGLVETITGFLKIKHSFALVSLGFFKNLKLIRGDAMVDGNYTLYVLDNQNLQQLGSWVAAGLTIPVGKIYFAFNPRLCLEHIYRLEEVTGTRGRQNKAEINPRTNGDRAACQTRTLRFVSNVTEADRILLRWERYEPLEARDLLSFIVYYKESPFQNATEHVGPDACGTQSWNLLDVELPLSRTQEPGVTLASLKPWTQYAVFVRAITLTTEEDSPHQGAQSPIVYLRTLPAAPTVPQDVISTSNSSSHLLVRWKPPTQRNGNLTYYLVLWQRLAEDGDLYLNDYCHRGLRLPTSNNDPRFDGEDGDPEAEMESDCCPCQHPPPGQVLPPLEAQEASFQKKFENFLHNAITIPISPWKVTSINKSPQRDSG
Insulin receptor-related protein, sequence (P14616 747-1297 limits assumed): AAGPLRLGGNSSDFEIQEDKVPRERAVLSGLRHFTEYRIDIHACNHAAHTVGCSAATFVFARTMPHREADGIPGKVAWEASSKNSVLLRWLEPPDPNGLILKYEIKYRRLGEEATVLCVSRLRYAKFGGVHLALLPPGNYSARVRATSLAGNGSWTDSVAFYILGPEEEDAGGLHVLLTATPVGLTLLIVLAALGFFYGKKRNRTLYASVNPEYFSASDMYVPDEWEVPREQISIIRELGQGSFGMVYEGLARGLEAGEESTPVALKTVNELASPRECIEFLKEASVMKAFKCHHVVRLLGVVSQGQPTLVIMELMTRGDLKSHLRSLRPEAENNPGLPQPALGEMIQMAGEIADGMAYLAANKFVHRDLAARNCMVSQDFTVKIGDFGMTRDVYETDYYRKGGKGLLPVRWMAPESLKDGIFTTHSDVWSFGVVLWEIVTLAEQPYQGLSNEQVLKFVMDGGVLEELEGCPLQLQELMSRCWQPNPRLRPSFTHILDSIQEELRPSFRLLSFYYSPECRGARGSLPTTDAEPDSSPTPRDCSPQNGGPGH
Proto-oncogene tyrosine-protein kinase receptor Ret (Homo sapiens), P07949 [V804M], sequence (P07949 whole entry V804M): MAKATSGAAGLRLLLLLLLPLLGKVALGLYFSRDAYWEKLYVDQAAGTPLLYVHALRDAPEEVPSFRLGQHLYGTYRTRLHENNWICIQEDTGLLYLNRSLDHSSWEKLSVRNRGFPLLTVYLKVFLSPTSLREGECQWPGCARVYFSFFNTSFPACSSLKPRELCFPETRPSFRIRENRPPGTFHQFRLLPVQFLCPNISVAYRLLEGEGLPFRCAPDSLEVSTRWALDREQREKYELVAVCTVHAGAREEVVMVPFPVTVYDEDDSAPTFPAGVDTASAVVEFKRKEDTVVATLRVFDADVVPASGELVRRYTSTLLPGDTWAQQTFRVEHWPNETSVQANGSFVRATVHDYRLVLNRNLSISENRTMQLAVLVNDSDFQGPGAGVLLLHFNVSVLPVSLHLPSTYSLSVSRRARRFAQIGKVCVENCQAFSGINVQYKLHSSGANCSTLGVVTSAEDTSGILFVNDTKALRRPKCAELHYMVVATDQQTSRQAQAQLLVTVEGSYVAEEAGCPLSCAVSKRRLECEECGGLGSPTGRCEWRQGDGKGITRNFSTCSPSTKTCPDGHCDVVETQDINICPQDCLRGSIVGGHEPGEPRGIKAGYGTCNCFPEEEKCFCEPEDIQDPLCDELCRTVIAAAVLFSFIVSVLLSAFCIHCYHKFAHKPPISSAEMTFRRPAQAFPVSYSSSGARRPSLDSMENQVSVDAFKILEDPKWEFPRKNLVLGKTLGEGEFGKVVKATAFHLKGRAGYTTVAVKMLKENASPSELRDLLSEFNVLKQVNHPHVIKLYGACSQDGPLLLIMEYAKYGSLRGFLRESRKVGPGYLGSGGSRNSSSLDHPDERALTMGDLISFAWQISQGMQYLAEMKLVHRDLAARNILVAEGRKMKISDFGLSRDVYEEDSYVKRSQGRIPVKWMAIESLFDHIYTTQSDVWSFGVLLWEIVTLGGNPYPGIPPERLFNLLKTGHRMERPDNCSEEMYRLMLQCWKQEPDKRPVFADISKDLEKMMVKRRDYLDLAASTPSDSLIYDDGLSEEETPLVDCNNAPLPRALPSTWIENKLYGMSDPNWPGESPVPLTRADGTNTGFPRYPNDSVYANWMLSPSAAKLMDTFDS
Serine/threonine-protein kinase 24 (Homo sapiens), sequence (Q9Y6E0 whole entry, looked up): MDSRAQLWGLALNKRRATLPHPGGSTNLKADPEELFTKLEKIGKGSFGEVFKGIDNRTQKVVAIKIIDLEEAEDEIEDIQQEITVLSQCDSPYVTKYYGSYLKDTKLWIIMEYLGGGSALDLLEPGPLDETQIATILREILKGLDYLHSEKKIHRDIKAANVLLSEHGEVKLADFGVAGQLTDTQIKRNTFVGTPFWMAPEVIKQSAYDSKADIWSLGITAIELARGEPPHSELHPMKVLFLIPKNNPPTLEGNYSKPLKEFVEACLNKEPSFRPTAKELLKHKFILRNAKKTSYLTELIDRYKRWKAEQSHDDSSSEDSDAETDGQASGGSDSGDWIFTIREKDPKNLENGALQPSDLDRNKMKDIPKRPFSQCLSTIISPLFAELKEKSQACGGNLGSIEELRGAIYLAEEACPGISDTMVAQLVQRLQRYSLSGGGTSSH
Aurora kinase B (Homo sapiens), sequence (Q96GD4 whole entry): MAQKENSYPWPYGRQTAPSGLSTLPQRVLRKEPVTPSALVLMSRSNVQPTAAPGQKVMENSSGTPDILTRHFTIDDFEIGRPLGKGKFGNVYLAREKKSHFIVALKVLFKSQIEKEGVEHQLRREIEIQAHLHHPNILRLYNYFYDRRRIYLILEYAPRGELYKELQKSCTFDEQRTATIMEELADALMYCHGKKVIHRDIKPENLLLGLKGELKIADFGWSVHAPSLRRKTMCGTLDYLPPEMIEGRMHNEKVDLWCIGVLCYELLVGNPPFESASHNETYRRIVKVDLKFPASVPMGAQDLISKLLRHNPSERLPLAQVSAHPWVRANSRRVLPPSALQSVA

Regarding `O=C1c2ccccc2-c2n[nH]c3cccc1c23`, the Activity in experiment [1] worked out at 0.95%; in [2], 15%; in experiment [3], 0.1%; in [4], 1.8%; in [5], 15%; in [6] it was 14%. Besides, the Activity in experiment [7] worked out at 32%; in experiment [8], 22%.

In general, inhibition refers to the drop in the measured response relative to a control, in per cent. `COc1cc(N2CCC(O)CC2)ccc1Nc1cc(Nc2ccccc2S(=O)(=O)C(C)C)c2cc[nH]c2n1`: the Activity in [9] stood at 19%; at Insulin receptor, 0.15%; in [10], 2%; in [11] it was 1.2%; in [12], 28%; in experiment [13] it was 0.5%. For the same molecule, the results for the Activity (in experiment [14]; in the experiment on U2OS [15]; with U2OS [21]) were 12%, around 100% and around 60%, respectively. Besides, the outcome with U2OS [16], in the experiment with UTRM10 [17], in the experiment on U2OS [22], with HCT-116 and in the experiment on HeLa was Active. The inhibition result in the experiment with UTRM10 [18] was “inactive”. In experiment [19], the inhibition at 10 µM stood at 80%. For the same molecule, the inhibition result in experiment [20] was “Active”.
